In ChEMBL document CHEMBL1137710, “Synthesis and in vitro antitumor activity of new quinoxaline derivatives” (2009):

Experiments:
Format in all cases: functional
[1] = test system: OVCAR-5; test: Growth inhibition of human OVCAR5 cells after 48 hrs by sulforhodamine B assay; conditions: OVCAR-5, 48 h
Summary of the method: (§1)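 NCI 60-human-tumor-cell-line panel, with compounds tested over a 5-log dose range. Values are taken from dose-response curves as log10 molar concentrations: GI50 is 50% net growth inhibition, TGI is total growth inhibition, and LC50 is 50% net cell death.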

[2] = Growth inhibition of human Hs 578T cells after 48 hrs by sulforhodamine B assay; summary of the method: as §1
[3] = test system: LOX IMVI; test: Growth inhibition of human LOXIMVI cells after 48 hrs by sulforhodamine B assay; summary of the method: as §1
[4] = test system: MDA-MB-231; test: Growth inhibition of human MDA-MB-231 cells after 48 hrs by sulforhodamine B assay; conditions: MDA-MB-231, 48 h; summary of the method: as §1
[5] = test system: COLO 205; test: Growth inhibition of human COLO205 cells after 48 hrs by sulforhodamine B assay; conditions: COLO 205, 48 h; summary of the method: as §1
[6] = test system: SW-620; test: Growth inhibition of human SW620 cells after 48 hrs by sulforhodamine B assay; conditions: SW-620, 48 h
Summary of the method: (§2)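 Run in the NCI 60-human-tumour-cell-line panel, tested over a 5-log dose range. Dose–response curves gave three values per cell line, each as a log10 molar concentration: GI50 (50% inhibition of net cell growth), TGI (total inhibition of net growth) and LC50 (50% net cell death). The mean graph midpoint is the arithmetic mean over all lines, with insensitive lines entered at the highest concentration tested.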

[7] = test system: 786-0; test: Growth inhibition of human 786-0 cells after 48 hrs by sulforhodamine B assay; conditions: 786-0, 48 h; summary of the method: as §1
[8] = test system: SNB-19; test: Growth inhibition of human SNB19 cells after 48 hrs by sulforhodamine B assay; conditions: SNB-19, 48 h; summary of the method: as §2
[9] = test system: MCF7; test: Anticancer activity against human MCF7 cells assessed as cell growth at 100 uM after 48 hrs by sulforhodamine B assay; conditions: MCF7, 48 h, read-out: Activity
[10] = test system: NCI-H322M; test: Growth inhibition of human NCI-H322M cells after 48 hrs by sulforhodamine B assay; summary of the method: as §1
[11] = test system: M14; test: Growth inhibition of human M14 cells after 48 hrs by sulforhodamine B assay; conditions: M14, 48 h; summary of the method: as §1
[12] = test system: SK-MEL-28; test: Growth inhibition of human SK-MEL-28 cells after 48 hrs by sulforhodamine B assay; conditions: SK-MEL-28, 48 h; summary of the method: as §1
[13] = test system: SF-268; test: Growth inhibition of human SF268 cells after 48 hrs by sulforhodamine B assay; conditions: SF-268, 48 h; summary of the method: as §1
[14] = test system: OVCAR-4; test: Growth inhibition of human OVCAR4 cells after 48 hrs by sulforhodamine B assay; conditions: OVCAR-4, 48 h; summary of the method: as §1
[15] = test system: CAKI-1; test: Growth inhibition of human Caki1 cells after 48 hrs by sulforhodamine B assay; conditions: CAKI-1, 48 h; summary of the method: as §1
[16] = test system: SF-268; test: Anticancer activity against human SF268 cells assessed as cell growth at 100 uM after 48 hrs by sulforhodamine B assay; conditions: SF-268, 48 h, read-out: Activity
[17] = test system: MDA-MB-435; test: Growth inhibition of human MDA-MB-435 cells after 48 hrs by sulforhodamine B assay; conditions: MDA-MB-435, 48 h; summary of the method: as §1
[18] = test system: SK-MEL-2; test: Growth inhibition of human SK-MEL-2 cells after 48 hrs by sulforhodamine B assay; conditions: SK-MEL-2, 48 h; summary of the method: as §1
[19] = test system: NCI/ADR-RES; test: Growth inhibition of human NCI/ADR-RES cells after 48 hrs by sulforhodamine B assay; summary of the method: as §1
[20] = test system: SK-MEL-5; test: Growth inhibition of human SK-MEL-5 cells after 48 hrs by sulforhodamine B assay; conditions: SK-MEL-5, 48 h; summary of the method: as §1
[21] = test system: U-251; test: Growth inhibition of human U251 cells after 48 hrs by sulforhodamine B assay; conditions: U-251, 48 h; summary of the method: as §2
[22] = test system: SF-295; test: Growth inhibition of human SF295 cells after 48 hrs by sulforhodamine B assay; conditions: SF-295, 48 h; summary of the method: as §1
[23] = Growth inhibition of human […] cells after 48 hrs by sulforhodamine B assay; summary of the method: as §1
[24] = test system: UACC-62; test: Growth inhibition of human UACC62 cells after 48 hrs by sulforhodamine B assay; conditions: UACC-62, 48 h; summary of the method: as §2
[25] = test system: NCI-H522; test: Growth inhibition of human NCI-H522 cells after 48 hrs by sulforhodamine B assay; conditions: NCI-H522, 48 h; summary of the method: as §1
[26] = test system: NCI-H23; test: Growth inhibition of human NCI-H23 cells after 48 hrs by sulforhodamine B assay; conditions: NCI-H23, 48 h; summary of the method: as §1
[27] = test system: OVCAR-3; test: Growth inhibition of human OVCAR-3 cells after 48 hrs by sulforhodamine B assay; conditions: OVCAR-3, 48 h; summary of the method: as §1
[28] = test system: K562; test: Growth inhibition of human K562 cells after 48 hrs by sulforhodamine B assay; conditions: K562, 48 h; summary of the method: as §1
[29] = test system: HCT-116; test: Growth inhibition of human HCT116 cells after 48 hrs by sulforhodamine B assay; conditions: HCT-116, 48 h; summary of the method: as §1
[30] = test system: RXF 393; test: Growth inhibition of human RXF393 cells after 48 hrs by sulforhodamine B assay; conditions: RXF 393, 48 h; summary of the method: as §1
[31] = read-out: pLC50 (the source's name) (converted)

Compound COc1cc(OC)cc(Oc2nc3cc(N)cc(N)c3nc2-c2ccccc2)c1 has a GI50 [1] of 3.24 µM, a CC50 [1, 31] of 40.7 µM and a TGI ([1]; read-out: pTGI (converted)) of 16.2 µM. The GI50 [2] was 1320 nM, the CC50 [2, 31] was 25.7 µM and the TGI ([2]; read-out: pTGI (converted)) was 4.17 µM. It also gave a GI50 [3] of 2950 nM, a TGI ([3]; read-out: pTGI (converted)) of 12.9 µM and a GI50 [4] of 3.98 µM. The CC50 [4, 31] was 87.1 µM, the TGI ([4]; read-out: pTGI (converted)) was 21.9 µM and the GI50 [5] was 10.7 µM. It also gave a TGI ([5]; read-out: pTGI (converted)) of 22.4 µM, a GI50 [6] of 2240 nM and a CC50 [6, 31] of 31.6 µM. The TGI ([6]; read-out: pTGI (converted)) was 10.2 µM, the GI50 [7] was 15.1 µM and the CC50 [7, 31] was over 100 µM. For the same compound, the TGI ([7]; read-out: pTGI (converted)) was 41.7 µM, the GI50 [8] was 2510 nM and the TGI ([8]; read-out: pTGI (converted)) was 12.6 µM. It also gave a growth at 100 µM [9] of 0%, a GI50 [10] of 2240 nM and a TGI ([10]; read-out: pTGI (converted)) of 15.1 µM. The GI50 [11] was 1580 nM, the CC50 [11, 31] was 28.8 µM and the TGI ([11]; read-out: pTGI (converted)) was 7.76 µM. For the same compound, the GI50 [12] was 3.16 µM, the CC50 [12, 31] was 38.9 µM and the TGI ([12]; read-out: pTGI (converted)) was 15.5 µM. It also gave a GI50 [13] of 1740 nM, a TGI ([13]; read-out: pTGI (converted)) of 7.08 µM and a GI50 [14] of 2880 nM. The CC50 [14, 31] was 58.9 µM, the TGI ([14]; read-out: pTGI (converted)) was 16.2 µM and the GI50 [15] was 16.2 µM. It also gave a CC50 [15, 31] of 79.4 µM, a TGI ([15]; read-out: pTGI (converted)) of 36.3 µM and a growth at 100 µM [16] of 1%. It also gave a GI50 [17] of 389 nM, a CC50 [17, 31] of 5.01 µM and a TGI ([17]; read-out: pTGI (converted)) of 1820 nM. The GI50 [18] was 2290 nM, the CC50 [18, 31] was 38 µM and the TGI ([18]; read-out: pTGI (converted)) was 10.2 µM. The GI50 [19] was 1120 nM, the CC50 [19, 31] was 18.2 µM and the TGI ([19]; read-out: pTGI (converted)) was 3.89 µM. For the same compound, the GI50 [20] was 1910 nM, the CC50 [20, 31] was 24.5 µM and the TGI ([20]; read-out: pTGI (converted)) was 6.46 µM. For the same compound, the GI50 [21] was 2630 nM, the TGI ([21]; read-out: pTGI (converted)) was 10.7 µM and the GI50 [22] was 2190 nM. The TGI ([22]; read-out: pTGI (converted)) was 8.51 µM, the GI50 [23] was 2880 nM and the TGI ([23]; read-out: pTGI (converted)) was 8.51 µM. The GI50 [24] was 4.07 µM, the CC50 [24, 31] was 47.9 µM and the TGI ([24]; read-out: pTGI (converted)) was 18.2 µM. The GI50 [25] was 891 nM, the TGI ([25]; read-out: pTGI (converted)) was 4.27 µM and the GI50 [26] was 1700 nM. It also gave a TGI ([26]; read-out: pTGI (converted)) of 12.6 µM, a GI50 [27] of 2240 nM and a CC50 [27, 31] of 55 µM. The TGI ([27]; read-out: pTGI (converted)) was 8.71 µM, the GI50 [28] was 3.8 µM and the TGI ([28]; read-out: pTGI (converted)) was 32.4 µM. It also gave a GI50 [29] of 2340 nM, a TGI ([29]; read-out: pTGI (converted)) of 10 µM and a GI50 [30] of 5.37 µM. The CC50 [30, 31] was 44.7 µM and the TGI ([30]; read-out: pTGI (converted)) was 18.2 µM.
